Assay outcomes (PubChem BioAssay)
TRPC4 agonist: activators of mouse TRPC4 channel, primary screen, Fluo4 calcium, HEK293 TRPC4beta/mu-opioid cells | AID 2237, 2010 | 310,000 compounds, 0.49% hits | B-score at 10 µM | Short transient receptor potential channel 4 (Mus musculus), Q9QUQ5 | Fluo4 calcium fluorescence; active compounds read high;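 active = B-score above 5 SD of library B-scores, and initial fluorescence ratio not above library mean plus 5 SD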;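 also: positive B-score marks a calcium rise read as TRPC4 activation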
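Test system: HEK293 cells stably co-expressing mouse TRPC4beta and mu-opioid receptor | Schedule: Fluo4 dye loading 45 min at room temperature, 110 s recording | Measured by: Kinetic Fluo4 calcium fluorescence, 5 s baseline at 1 Hz | Evaluation: B score of integrated ratio | Controls: Buffer (low) and maximal DAMGO (high)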
TRPC6 inh: mouse TRPC6 channel inhibitors, primary screen, cell-based, HEK293, membrane potential dye; Short transient receptor potential channel 6 (Mus musculus), Q61143; ACh-evoked depolarization; active compounds read low; B-score at 10 µM; 310,000 compounds, 1.1% hits; AID 2553, 2010;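 active = B-score under library mean minus 3 SD, initial fluorescence not abnormally high, positive integrated signal ratio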;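 also: B-score derived from integrated fluorescence ratio over the kinetic read; more negative B-score means stronger inhibition of depolarization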
Kir21 block: inhibitors of mouse Kir2.1 inward-rectifier potassium channel; Inward rectifier potassium channel 2 (Mus musculus), P35561; 310,000 compounds, 0.85% hits; HEK293-Kir2.1, FluxOR thallium flux fluorescence; active compounds read low; AID 1672, 2009; B-score at 10 µM;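 active = fluorescence ratio B-score at or below minus 3 SD of library scores, with starting-brightness B-score within 2 SD, cut at about -4.2 in these data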;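 also: channel flux triggered by added potassium and thallium sulfate stimulus; B-score of peak minus minimum fluorescence over baseline after thallium stimulus; more negative B-score means stronger Kir2.1 block with less thallium influx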
Target sequence (P35561 whole entry, looked up): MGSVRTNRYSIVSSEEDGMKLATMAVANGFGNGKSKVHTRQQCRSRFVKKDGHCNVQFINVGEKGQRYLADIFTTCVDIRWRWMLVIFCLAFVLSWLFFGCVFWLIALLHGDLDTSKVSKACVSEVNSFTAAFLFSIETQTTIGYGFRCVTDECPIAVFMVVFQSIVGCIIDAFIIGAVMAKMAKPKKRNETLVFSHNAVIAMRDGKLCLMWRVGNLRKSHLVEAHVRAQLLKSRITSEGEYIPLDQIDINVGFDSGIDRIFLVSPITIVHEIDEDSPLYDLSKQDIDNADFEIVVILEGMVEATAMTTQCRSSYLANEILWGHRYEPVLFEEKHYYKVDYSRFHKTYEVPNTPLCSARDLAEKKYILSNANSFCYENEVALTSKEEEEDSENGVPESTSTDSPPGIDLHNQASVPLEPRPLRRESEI
TRPC6 act: mouse TRPC6 channel activators, primary screen, cell-based, HEK293, membrane potential dye; B-score at 10 µM; 310,000 compounds, 0.13% hits; Short transient receptor potential channel 6 (Mus musculus), Q61143; HEK293-TRPC6 membrane potential dye fluorescence; active compounds read high;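 active = B-score of the integrated fluorescence ratio above library mean plus 3 SD, and starting fluorescence ratio within library mean plus 5 SD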;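 also: higher score means more depolarization so channel activation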
TRPC4 potent: positive allosteric modulators of TRPC4, primary screen, cell-based, mouse TRPC4beta, HEK293 mu-opioid, Fluo-4 calcium. DAMGO EC20, Fluo-4 Ca2+ flux; active compounds read high. B-score at 10 µM. 310,000 compounds, 0.42% hits. AID 2227, 2009;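 active = B-score of calcium response area above 5 SD of library B-scores, with initial fluorescence ratio within 5 SD of library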;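 also: B-score of integrated fluorescence ratio over time as area under calcium response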
TRPC4 block: inhibitors of mouse TRPC4 channel, primary screen, Fluo4 calcium, HEK293 TRPC4beta/mu-opioid cells; 300,000 compounds, 0.39% hits; DAMGO-evoked Fluo4 calcium flux; active compounds read low; B-score at 10 µM;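 active = B-score over 3 SD under the library average, no early fluorescence shift, positive overall ratio signal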
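Assay system: HEK293 cells with stable TRPC4beta plus mu-opioid receptor expression. Dosing: single dose. Measured by: Fluo4 Ca2+ flux fluorescence. Also added: DAMGO in two steps, submaximal then maximal. Read-out: B score from integrated Fluo4 fluorescence ratio.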
TRPC4 sel inh 2: second selectivity test of TRPC6 inhibitors: effect on mouse TRPC4; shares compounds with TRPC6 inh; HEK293 TRPC4/MOR, membrane potential dye fluorescence; channel activated by saturating DAMGO dose; inhibition, % at 10 µM; 920 compounds, 42% hits; AID 2776;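 active = compounds whose fluorescence signal differed from control wells by over 3 SD, either direction, in both duplicate plates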
TRPC4 spec: mouse TRPC4 modulation by TRPC6 hits, confirmation, selectivity assay for TRPC6 inhibitor project, cell-based, HEK293 TRPC4/mu-opioid, membrane potential dye; activity change, negative = inhibition, % at 10 µM; shares compounds with TRPC6 inh; membrane potential fluorescence; 920 compounds, 61% hits;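 active = rise or fall in signal beyond 3 SD of buffer-only wells in both replicate plates, either sign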;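 also: integrated kinetic ratio of fluorescence range over baseline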
HEK293 MPD ctr 2-1: nonspecific membrane potential effects, parental HEK293, confirmation, counter-screen for TRPC6 inhibitor project, cell-based, second counter screen | parental HEK293 membrane potential dye fluorescence; maximal acetylcholine challenge after compound addition | shares compounds with TRPC6 inh | signal change vs control, % at 10 µM | AID 2779, 2010 | 920 compounds, 31% hits;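 active = membrane potential signal moving either way by over 3 SD of the maximum-effect control, in both duplicate plates, meaning non-specific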
HEK293 MPD ctr-1: membrane potential modulation in parental HEK293, confirmation, counter-screen for TRPC6 inhibitor project, cell-based | parental HEK293 membrane potential dye fluorescence | membrane potential signal change, % at 10 µM | AID 2780, 2010 | 920 compounds, 60% hits | shares compounds with TRPC6 inh;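 active = membrane potential signal shifting up or down by more than 3 SD of buffer-only wells, on both duplicate plates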
HEK293 MPD ctr-2: parental HEK293 membrane potential modulation, confirmation, counter-screen for TRPC6 modulator project, cell-based; shares compounds with TRPC6 inh; membrane potential dye fluorescence; membrane potential signal change, % at 10 µM; 2,400 compounds, 51% hits;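 active = membrane potential signal moves up or down beyond 5 SD from buffer-only wells, on both duplicate plates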
HEK293 MPD ctr 2-2: second check of TRPC6 modulator effects in parental HEK293 cells | shares compounds with TRPC6 inh | membrane potential dye fluorescence; after compound, maximal acetylcholine stimulation | inhibition, % at 10 µM | 2,400 compounds, 14% hits | AID 488926;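 active = membrane potential signal drops by more than 5 SD from the mean control signal, in both duplicate plates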;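 also: plate controls were acetylcholine ECmax control wells for no effect and buffer only wells for full effect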
TRPC4 ctr mod: TRPC4 modulation by TRPC6 hit compounds, confirmation, selectivity assay for TRPC6 modulator project, cell-based, HEK293 TRPC4/mu-opioid, membrane potential dye, mouse | 2,400 compounds, 69% hits | shares compounds with TRPC6 inh | percent change from control (negative = decrease, positive = increase), % at 10 µM | membrane potential fluorescence;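 active = membrane potential signal moved up or down beyond 5 SD of buffer control wells, in both duplicate plates, actives on both sides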;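 also: plate controls were assay buffer wells for no effect and DAMGO maximal-effect wells for full effect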
TRPC4 ctr inh 2: mouse TRPC4 off-target activity of TRPC6 modulators, second screen. shares compounds with TRPC6 inh. HEK293 TRPC4/mu-opioid, membrane potential dye fluorescence; stimulated with maximal-effect DAMGO. inhibition, % at 10 µM. 2,400 compounds, 55% hits. AID 488928;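 active = drop in membrane potential signal beyond 5 SD of the control wells in both duplicate plates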;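 also: TRPC4 counter screen for TRPC6 hits run under conditions tuned for TRPC6 not TRPC4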
TRPC6 block conf: mouse TRPC6 channel inhibitors, confirmation, HEK293 cells, membrane potential dye, duplicate | 3,300 compounds, 43% hits | shares compounds with TRPC6 inh | inhibition, % at 10 µM | ACh-evoked depolarization;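 active = fluorescence ratio falls more than 5 SD below the full-stimulation control mean, in both duplicate runs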;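 also: integrated fluorescence ratio of peak minus minimum over baseline after agonist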
TRPC6 act confirm: mouse TRPC6 channel activators, confirmation, HEK293 cells, membrane potential dye, duplicate | shares compounds with TRPC6 inh | HEK293-TRPC6 membrane potential dye fluorescence, FDSS | activation, % at 10 µM | 2,800 compounds, 11% hits | AID 488961, 2010;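 active = ratio signal rise beyond 5 SD above unstimulated control wells' mean, seen in both duplicate runs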;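 also: plate controls were buffer EC0 wells for no effect and acetylcholine ECmax response for full effect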
An asterisk follows results filed as active; i = inactive; . = no result given. Compounds with a hit are over-represented: about 2.9% of the library has one in this group of screens.

SMILES	TRPC4 agonist	TRPC6 inh	Kir21 block	TRPC6 act	TRPC4 potent	TRPC4 block	HEK293 MPD ctr-2	HEK293 MPD ctr 2-2	TRPC4 ctr mod	TRPC4 ctr inh 2	TRPC6 block conf	TRPC6 act confirm	others
CN1CCc2c(sc3c2c(=O)n(-c2cccc(Cl)c2)c2nncn32)C1	i	-5.5*	1.3	i	i	i	i	i	7.0%*	i	i	i
CN1CCN(c2nc(-c3cccnc3)nc3ccccc23)CC1	i	-8.1*	1.5	i	i	i	-320%*	69%*	-57%*	66%*	56%*	i
O=C(Nc1ccc(F)c(F)c1)C1=COCCO1	i	i	-1.1	i	i	i	.	.	.	.	.	.
CCOC(=O)CN1C(=O)S/C(=C/c2ccc(N3CCCCC3)o2)C1=O	i	i	0.4	i	i	i	.	.	.	.	.	.
Cc1ccc(S(=O)(=O)NNc2nc3ccccc3nc2C(F)(F)F)cc1	i	-7*	-0.06	i	i	i	.	.	.	.	i	i	TRPC4 sel inh 2=i;TRPC4 spec=i;HEK293 MPD ctr 2-1=i;HEK293 MPD ctr-1=i
COc1ccc(S(=O)(=O)N2CCCCCC2)cc1NC(=O)Cc1ccccc1F	i	-8.9*	0.01	16*	i	i	i	i	i	i	i	i
Cc1ccc(NC(=O)c2cc(-c3cccs3)nc3ccccc23)nc1	i	-6.4*	-0.53	i	i	i	i	i	i	39%*	i	i
CN(C)CCN(C(=O)c1ccc(S(=O)(=O)N2CCCC2)cc1)c1nc2ccc(Br)cc2s1	i	i	0.83	i	i	i	.	.	.	.	.	.
CCCCC1=CC2=C(c3ccco3)C(=O)C(C)(OC(=O)c3ccc(OC)cc3)C(=O)C2=CN1C1CCCCC1 (stereo unspecified)	i	i	1.3	i	i	i	.	.	.	.	.	.
Cc1ccccc1Nc1nc(N)nc(CSc2n[nH]c(N)n2)n1	i	i	1.7	i	i	i	.	.	.	.	.	.
CCN(CC)CCC(=O)N1c2ccccc2Sc2ccc(Cl)cc21	i	-5.4*	-1	i	i	i	216%*	i	35%*	46%*	78%*	.
CC(C)(C)N=C1NN=C(c2ccc(Cl)cc2)CS1	i	i	-0.67	i	i	i	.	.	.	.	.	.
Cc1ccc(O)c(C2=Nc3ccccc3C2(C)C)c1	i	i	-0.15	i	i	i	.	.	.	.	.	.
CN(C)Cc1c(O)ccc2occ(C(=O)c3ccccc3)c12	i	i	-1.1	i	i	i	.	.	.	.	.	.
CC(=O)Nc1ccc(S(=O)(=O)N2CCN(c3cc(C)nc4ccccc34)CC2)cc1	i	-7.8*	3	i	i	i	-267%*	i	-45%*	70%*	46%*	i
COc1ccc(C2=Nn3c([n+](C)c4ccccc43)SC2)cc1	i	-7.1*	2.2	i	i	i	.	.	.	.	109%*	i	TRPC4 sel inh 2=66%*;TRPC4 spec=-20%*;HEK293 MPD ctr 2-1=-36%*;HEK293 MPD ctr-1=-338%*
O=C1C(=O)N(CCCO)C(c2ccc(Br)cc2)/C1=C(\O)c1ccc(Br)cc1 (stereo unspecified)	i	i	-0.41	i	i	i	.	.	.	.	.	.
O=[N+]([O-])c1ccccc1S(=O)(=O)N1CCCC(C(F)(F)F)C1 (stereo unspecified)	i	-5.1*	1.9	i	i	i	i	i	i	i	i	i
COC(=O)c1ccc(CN2CCN(C3CCCCC3)C(CCO)C2)cc1 (stereo unspecified)	i	i	0.18	i	i	i	.	.	.	.	.	.
O=c1c2c3c(sc2n2cnnc2n1-c1ccccc1)N(Cc1ccccc1)CCC3	i	-7*	-1.8	i	i	i	.	.	.	.	i	i	TRPC4 sel inh 2=i;TRPC4 spec=-20%*;HEK293 MPD ctr 2-1=i;HEK293 MPD ctr-1=-271%*
CCOC(=O)Nc1ccc2c(c1)N(C(=O)N1CCN(C)CC1)c1ccccc1S2	i	-5.3*	-0.54	i	i	i	i	i	i	36%*	i	i
